Sampled rows, rich in hits. Any-hit rate of the full collection: about 3.7%.
hERG protect – shields human hERG channel from block by proarrhythmic agents | Q12809 | CHO-hERG, FluxOR thallium flux, dofetilide IC70 present | activation (rescue from dofetilide block), less the hit threshold, % at 10 µM | 0.51% of 310,000 active;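 active means activation above the mean of controls blocked by dofetilide plus 5 SD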;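 further: thallium influx through hERG after potassium depolarization seen as dye fluorescence rise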
Kir21 block – inhibitors of mouse Kir2.1 inward-rectifier potassium channel. P35561. HEK293-Kir2.1, FluxOR thallium flux fluorescence; active compounds read low. B-score at 10 µM. 0.85% of 310,000 active;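 active means fluorescence ratio B-score at or below minus 3 SD of library scores, with starting-brightness B-score within 2 SD, cut at about -4.2 in these data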;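 further: channel flux triggered by added potassium and thallium sulfate stimulus; B-score of peak minus minimum fluorescence over baseline after thallium stimulus; more negative B-score means stronger Kir2.1 block with less thallium influx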
KCNK3 block – human KCNK3 channel inhibition, primary screen; O14649; CHO-KCNK3 thallium flux, FluxOR fluorescence; active compounds read low; B-score at 10 µM; 0.84% of 340,000 active; AID 602410;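 active means B-score under library mean minus 4 SD, starting fluorescence ratio at most library mean plus 5 SD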;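 further: more negative B-score means stronger inhibition of thallium flux through KCNK3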
KCNQ1 pot – potentiates or activates the human KCNQ1 potassium channel | 0.35% of 310,000 active | B-score at 10 µM | CHO-K1 KCNQ1, thallium flux FluxOR fluorescence; active compounds read high | P51787;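 active means fluorescence ratio B-score, a plate-corrected score, at least three library SD, with initial intensity B-score within 5 SD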
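Test system: CHO-K1 cells stably expressing KCNQ1 / Medium: assay buffer / Also added: depolarizing K+/Tl+ stimulus, K2SO4 and Tl2SO4 each 12.5 mM in 5x stock / Incubation: 90 min dye loading and 20 min compound exposure, both at room temperature / Signal: thallium influx via FluxOR fluorescence, kinetic imaging / Evaluation: B score of baseline-normalized fluorescence ratio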
KCNQ1 block – blocks the human KCNQ1 potassium channel. P51787. CHO-K1 KCNQ1, FluxOR thallium flux fluorescence; active compounds read high. B-score at 10 µM. 1.3% of 310,000 active;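 active means compounds whose thallium flux B-score, printed positive for inhibition, exceeds three library SD while starting fluorescence stays within three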;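 further: channel opened by potassium depolarization with thallium stimulus after 20 min compound exposure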
KCNK9 inh – human KCNK9 channel inhibition; B-score at 10 µM; 1.2% of 310,000 active; HEK293 KCNK9, FluxOR thallium flux fluorescence; active compounds read low;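 active means ratio B-score over 3 SD below the library mean, with starting fluorescence within 5 SD of its mean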;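 further: negative B-score means less thallium flux so channel inhibition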
Target sequence (Q9NPC2 whole entry, looked up): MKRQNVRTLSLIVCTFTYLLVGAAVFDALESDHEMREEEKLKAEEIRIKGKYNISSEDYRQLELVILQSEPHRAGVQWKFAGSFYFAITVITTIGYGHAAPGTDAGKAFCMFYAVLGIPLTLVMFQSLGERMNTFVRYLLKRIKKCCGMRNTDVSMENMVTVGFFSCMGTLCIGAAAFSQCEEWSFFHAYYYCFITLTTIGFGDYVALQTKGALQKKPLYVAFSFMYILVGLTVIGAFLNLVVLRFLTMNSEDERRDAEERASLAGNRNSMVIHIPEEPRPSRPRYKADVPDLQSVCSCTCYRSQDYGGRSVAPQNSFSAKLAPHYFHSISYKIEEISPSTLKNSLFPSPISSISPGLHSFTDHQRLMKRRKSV
KCNK9 inh conf – confirmation of human KCNK9 potassium channel inhibitors | shares compounds with KCNK9 inh | HEK293 KCNK9 cells, FluxOR thallium flux fluorescence | inhibition, % at 10 µM | 43% of 4,900 active | AID 492992;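 active means thallium signal inhibited by more than 5 SD of the compound-free buffer control wells, on both duplicate plates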;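 further: 0% = assay buffer control wells without compound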
Kir2-1 spec – tests whether KCNK9 modulators also affect mouse Kir2.1 | AID 492993 | Kir2.1 cells, FluxOR thallium flux fluorescence | shares compounds with KCNK9 inh | inhibition, % at 10 µM | 4% of 4,900 active;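 active means thallium signal drop more than 5 SD beyond the mean of the no-compound control wells, seen in both duplicate plates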;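 further: signal is fluorescence rise after thallium addition divided by baseline fluorescence; plate controls were assay buffer only for no effect and full block by chlorpromazine control for full effect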
HEK293 Tl ctr – non-induced cell nonspecific activity of KCNK9 modulators; shares compounds with KCNK9 inh; non-induced KCNK9-HEK293, FluxOR thallium flux; inhibition, % at 10 µM; 40% of 4,900 active;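 active means thallium signal drop beyond 5 SD of the untreated control mean, on both duplicate plates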;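 further: plate controls were buffer only IC0 wells for no effect and SID17386958 at its maximal inhibitory level for full effect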
KCNK3 inh conf – human KCNK3 channel inhibition, confirmation assay; shares compounds with KCNK3 block; CHO-KCNK3 thallium flux, FluxOR fluorescence; 0% buffer, 100% carvedilol maximal block; ratio percent of control, % at 10 µM; 99% of 2,400 active;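 active means ratio percent of control, averaged over triplicates, above buffer control mean plus 5 SD, cut at about 64% in these data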;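 further: ratio is the fluorescence rise from min to max over baseline after thallium stimulus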
KCNK3 uninduced – KCNK3 inhibitor counter-screen hit in non-induced cells; 40% of 2,400 active; AID 651747; non-induced KCNK3 parental cells, FluxOR thallium flux; active compounds read low; shares compounds with KCNK3 block; thallium flux ratio (lower = more inhibition) at 10 µM;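 active means thallium flux ratio, averaged over three wells, more than 5 SD below the buffer control mean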;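 further: host cells are CHO cells without KCNK3 induction; ratio is peak minus trough fluorescence over baseline then normalized to buffer controls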
Active calls of the source: *.

Results for CC(=O)Oc1cc(C)cc2oc(=O)cc(-c3ccccc3)c12 ?
hERG protect: -7.3; Kir21 block: 0; KCNK3 block: inactive; KCNQ1 pot: inactive; KCNQ1 block: inactive; KCNK9 inh: inactive

How did Cc1ccc2c(c1)CCCN2C(=O)CSc1ccccc1 do in these assays?
hERG protect: -10.9; Kir21 block: -3.35; KCNK3 block: inactive; KCNQ1 pot: inactive; KCNQ1 block: inactive; KCNK9 inh: inactive; KCNK9 inh conf: inactive; Kir2-1 spec: inactive; HEK293 Tl ctr: inactive

Results for COc1ccc(Cl)cc1-n1c(=S)sc2c(=O)[nH]c(SCC(=O)C(C)(C)C)nc21 ?
hERG protect: -16.0; Kir21 block: -0.21; KCNK3 block: -9.03*; KCNQ1 pot: inactive; KCNQ1 block: inactive; KCNK9 inh: inactive; KCNK3 inh conf: 88.3*; KCNK3 uninduced: 0.141*

How did Cc1ccc(C(c2ccc(C)o2)c2cccc([N+](=O)[O-])c2O)o1 do in these assays?
hERG protect: -17.8; Kir21 block: -1.5; KCNK3 block: -9.79*; KCNQ1 pot: inactive; KCNQ1 block: inactive; KCNK9 inh: -11*; KCNK9 inh conf: 26.0%*; Kir2-1 spec: inactive; HEK293 Tl ctr: inactive; KCNK3 inh conf: 113.7*; KCNK3 uninduced: 0.146*

What do the screens show for `O=[N+]([O-])c1cc(S(=O)(=O)N2CCOCC2)ccc1OCc1ccccc1C(F)(F)F`?
KCNK3 block: inactive

What do the screens show for `CCC(C)Nc1nc(N)c([N+](=O)[O-])c(Nc2cc(OC)ccc2OC)n1` (configuration not stated)?
hERG protect: -13.9; Kir21 block: 0.91; KCNK3 block: inactive; KCNQ1 pot: inactive; KCNQ1 block: inactive; KCNK9 inh: -9.75*; KCNK9 inh conf: 39.5%*; Kir2-1 spec: inactive; HEK293 Tl ctr: inactive; KCNK3 inh conf: 136.0*; KCNK3 uninduced: 0.135*

How did CCOC(=O)c1ccc(N2C(=O)c3n[nH]c(-c4ccco4)c3C2c2ccc([N+](=O)[O-])cc2)cc1 (configuration not stated) do in these assays?
hERG protect: -5.0; Kir21 block: -0.01; KCNK3 block: -9.77*; KCNQ1 pot: inactive; KCNQ1 block: inactive; KCNK9 inh: -8.33*; KCNK9 inh conf: 55.5%*; Kir2-1 spec: inactive; HEK293 Tl ctr: 42.0%*; KCNK3 inh conf: 138.3*; KCNK3 uninduced: 0.106*

Results for COc1ccc(Cl)cc1C(=O)NCCCSc1ccccc1 ?
hERG protect: -6.5; Kir21 block: -0.32; KCNK3 block: -9.17*; KCNQ1 pot: inactive; KCNQ1 block: inactive; KCNK9 inh: inactive; KCNK3 inh conf: 112.3*; KCNK3 uninduced: 0.155*

Results for O=C(O)c1ccccc1-c1ccccc1C(=O)Nc1ccc(-c2nc3cc(Cl)ccc3o2)cc1 ?
hERG protect: -16.8; Kir21 block: -0.03; KCNK3 block: inactive; KCNQ1 pot: inactive; KCNQ1 block: inactive; KCNK9 inh: inactive; KCNK9 inh conf: inactive; Kir2-1 spec: inactive; HEK293 Tl ctr: inactive

What do the screens show for `Cc1cc(SCC(=O)NC(=O)c2cccn2C)nc2ccccc12`?
hERG protect: -3.8; Kir21 block: 1.07; KCNK3 block: inactive; KCNQ1 pot: inactive; KCNQ1 block: inactive; KCNK9 inh: inactive

How did COc1ccc(-c2ccc(OC)c([C@H]3[C@H]4C=CC[C@@H](C)[C@@H]4C(=O)N3Cc3ccccc3)c2)cc1OC do in these assays?
hERG protect: -14.6; Kir21 block: -0.93; KCNK3 block: inactive; KCNQ1 pot: inactive; KCNQ1 block: inactive; KCNK9 inh: inactive; KCNK9 inh conf: inactive; Kir2-1 spec: inactive; HEK293 Tl ctr: inactive

How did CC1CCN(C(=O)N2c3ccccc3Sc3ccccc32)CC1 do in these assays?
hERG protect: -18.3; Kir21 block: -0.01; KCNK3 block: -11.1*; KCNQ1 pot: inactive; KCNQ1 block: 11*; KCNK9 inh: -9.35*; KCNK9 inh conf: 58.5%*; Kir2-1 spec: inactive; HEK293 Tl ctr: 45.5%*; KCNK3 inh conf: 113.3*; KCNK3 uninduced: 0.134*

How did CC(C)C[C@H]1CNC(=S)N1CC1CCCN1C[C@H](CC(C)C)N1C[C@H](CC(C)C)N(CC2CCCCCC2)C1=S (some centres not stated) do in these assays?
KCNK3 block: inactive

How did COc1cc(C(=O)N/N=C/c2ccc3c(c2)c2ccccc2n3C)ccc1O do in these assays?
hERG protect: -21.1; Kir21 block: 2.21; KCNK3 block: -11.1*; KCNQ1 pot: inactive; KCNQ1 block: inactive; KCNK9 inh: inactive; KCNK3 inh conf: 99.7*; KCNK3 uninduced: inactive

How did O=C(O)CN1C(=O)/C(=C\c2cccc(OCc3ccc(Cl)cc3)c2)SC1=S do in these assays?
hERG protect: -10.6; Kir21 block: -1.1; KCNK3 block: inactive; KCNQ1 pot: inactive; KCNQ1 block: inactive; KCNK9 inh: inactive; KCNK9 inh conf: inactive; Kir2-1 spec: inactive; HEK293 Tl ctr: inactive

What do the screens show for `Cc1cccn2c(=O)c(/C=C(\C#N)C(=O)NCc3ccccc3)c(N3CCC(C(N)=O)CC3)nc12`?
hERG protect: -11.4; Kir21 block: -1.24; KCNK3 block: inactive; KCNQ1 pot: inactive; KCNQ1 block: inactive; KCNK9 inh: inactive

Results for CCn1cc(Br)c(C(=O)Nc2ccc(F)c(Cl)c2)n1 ?
hERG protect: -15.9; Kir21 block: -1.11; KCNK3 block: -11.3*; KCNQ1 pot: inactive; KCNQ1 block: inactive; KCNK9 inh: -12*; KCNK9 inh conf: 46.5%*; Kir2-1 spec: inactive; HEK293 Tl ctr: 29.5%*; KCNK3 inh conf: 103.7*; KCNK3 uninduced: inactive

Assay outcomes: PubChem BioAssay, Johns Hopkins Ion Channel Center
